tolC growth inh – blocks growth of E. coli BW25113 tolC mutant; growth inhibition, % at 10 µM (by protocol); OD615; actives 2.2% (n = 65,000);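 active = growth inhibition at or above a cutoff equal to the mean over every tested compound plus 3 SD, cut at about 60% in these data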;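 note: growth measured after 20 h incubation at 37 °C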
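Doses: one dose of 10 µM final / Material: E. coli BW25113 ΔtolC::kan, tolC deletion mutant strain / Buffer or medium: LB with kanamycin 50 µg/mL / Evaluation: percent growth inhibition / Detection: optical density read at 615 nm / Incubation: 37 °C, 20 h exposure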
PostGolgi yeast – growth inhibition of a yeast mutant, post-Golgi transport screen. post-Golgi transport phenotypic cell assay. inhibition, % at 10 µM. actives 0.9% (n = 98,000);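 note: yeast cells grown in 1536-well plates; yeast grown about 18 h at 30C before absorbance read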
PostGolgi ctrl – inhibits growth of the yeast control strain; efflux-deficient yeast background strain, growth absorbance A615, 16 h; inhibition, % at 10 µM; actives 5% (n = 98,000); AID 738
PLAP act – activates human placental alkaline phosphatase | activation fold at 20 µM | purified PLAP enzyme, luminescent substrate read-out; hits give high values | P05187 | actives 1.2% (n = 96,000); in the data active = activation fold above about 2
Target sequence (P05187 whole entry, looked up): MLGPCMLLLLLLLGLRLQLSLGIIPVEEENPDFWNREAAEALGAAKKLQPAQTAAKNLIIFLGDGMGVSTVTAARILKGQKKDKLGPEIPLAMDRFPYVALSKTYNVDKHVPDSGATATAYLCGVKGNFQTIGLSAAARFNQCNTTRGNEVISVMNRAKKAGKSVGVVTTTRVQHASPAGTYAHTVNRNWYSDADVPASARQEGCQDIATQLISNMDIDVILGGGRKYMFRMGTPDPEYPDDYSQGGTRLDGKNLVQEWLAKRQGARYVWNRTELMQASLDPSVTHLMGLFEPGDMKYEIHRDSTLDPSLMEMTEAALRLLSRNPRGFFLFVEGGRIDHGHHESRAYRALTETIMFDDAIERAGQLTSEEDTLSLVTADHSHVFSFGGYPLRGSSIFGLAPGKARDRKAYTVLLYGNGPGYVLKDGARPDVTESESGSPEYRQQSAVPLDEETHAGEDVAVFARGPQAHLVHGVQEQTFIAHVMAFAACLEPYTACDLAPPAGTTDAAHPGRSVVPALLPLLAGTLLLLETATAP
HePTP inh – blocks human HePTP tyrosine phosphatase. P35236. recombinant HePTP phosphatase activity, OD absorbance. inhibition, % at 20 µM. actives 0.64% (n = 110,000). AID 521; in the data active = inhibition above about 50%
E coli WT exp – blocks growth of wild type E. coli BW25113; actives 0.15% (n = 98,000); growth inhibition, % at 100 µM; OD600 absorbance; AID 710;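 active = growth inhibition above about 50% at one test dose, limit read from the data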;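 note: growth measured after 20 h incubation at 37 °C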
Numbers stand for hits; i = inactive; nt = not tested or not shown. Most compounds without a hit are left out; they make up all but 5.4% or so of the library. Cut-off read from the data, not from the text of the source, unless noted: active = inhibition above about 30%; inactive = the rest.

SMILES	tolC growth inh	PostGolgi yeast	PostGolgi ctrl	PLAP act	HePTP inh	E coli WT exp
CCCc1cc(C(=O)Cc2ccc(F)cc2)c(O)cc1O	i	i	51.8	i	i	i
Cc1cc(C)c(NC(=O)c2ccc3c(c2)C(=O)N(c2ccc(Sc4ccc([N+](=O)[O-])cc4)cc2)C3=O)c(C)c1	nt	nt	nt	nt	i	nt
O=C(COc1ccc(Cl)cc1)N(Cc1ccccc1)c1ccccn1	nt	i	33	i	nt	i
Cn1cccc1/C=N/n1c(-c2ccccc2)n[nH]c1=S	nt	i	i	i	nt	i
C=CCN1C(=O)/C(=C\c2ccc(OCc3ccc(F)cc3)c(OCC)c2)C(=O)NC1=S	nt	nt	nt	nt	i	nt
O=C(NCN1CCCCC1)c1cnccn1	i	i	i	i	i	i
COc1ccc(NC2c3ccccc3C(=O)N2c2ccccn2)cc1Cl (stereo not given)	nt	i	47	i	nt	i
Cc1sc2nc(-c3ccc(OC(C)C)cc3)[nH]c(=O)c2c1C	nt	nt	nt	nt	i	nt
Clc1ccc(OCCOCCN2CCCCC2)c(Br)c1	nt	42.2	i	i	nt	i
O=C(COc1ccccc1)Nc1ccccc1N1CCCCC1	92	i	i	i	i	i
Cc1[nH]c(-c2ccc3c(c2)OCO3)nc1C(=O)O	nt	i	30.6	i	nt	i
COc1ccc(/C=C(/NC(=O)c2ccccc2Br)C(=O)NC(Cc2ccccc2)C(=O)O)c(OC)c1 (stereo not given)	nt	nt	nt	nt	i	nt
C/C(=N\NC(=O)c1ccccc1O)C1C(=O)c2ccccc2C1=O	nt	i	i	2.1	nt	i
Cc1[nH]n(-c2ccc([N+](=O)[O-])cc2)c(=O)c1C=NCCN1CCN(C(=O)c2ccccc2)CC1	nt	i	i	2	nt	i
CC(C)(C)OC(=O)N[C@@H](Cc1ccccc1)c1nnc(S(=O)(=O)Cc2ccccc2)o1	i	i	i	i	i	i
CN(C)CC(=O)Nc1cc(C(F)(F)F)ccc1Cl	i	38	i	i	i	i
COc1cc(C=O)ccc1OCCN1CCOCC1	nt	nt	nt	nt	103	nt
COc1ccc(-c2cn3c(n2)CCC3)cc1	i	i	i	i	i	i
CCOC(=O)COn1c(=O)c(-c2cccs2)[n+]([O-])c2ccccc21	i	i	i	i	i	i
Cc1cccc(-n2ncc3c(NCCCN4CCCC4=O)ncnc32)c1	nt	i	i	i	nt	i
O=C1N2CCSC2=NC1(Nc1ccccn1)C(F)(F)F (stereo not given)	i	i	48	i	i	i
c1ccc(-c2nc(NCC3CCCO3)c3oc4ccccc4c3n2)cc1 (stereo not given)	nt	i	53.2	i	nt	i
CCOc1ccc(OCC)c(NC(=O)CN2CCN(c3cccc(C)c3C)CC2)c1	i	i	i	nt	i	i
NC(=O)c1c(NC(=O)c2cccs2)sc2c1CCCCCC2	i	i	68	i	i	i
CCOC(=O)c1ccccc1NC(=O)c1cc2sccc2n1C	i	i	i	i	i	i
SMILES	tolC growth inh	PostGolgi yeast	PostGolgi ctrl	PLAP act	HePTP inh	E coli WT exp
Cc1ccc(N2C(=O)CC(N3CCN(c4ccc([N+](=O)[O-])cc4)CC3)C2=O)c(C)c1 (stereo not given)	nt	nt	nt	nt	i	nt
O=C1/C(=C/c2ccc(O)c(O)c2)SC(=S)N1C1CCCCC1	nt	nt	nt	nt	i	nt
O=c1c(-c2nnc(SCc3ccc(Cl)cc3Cl)o2)cccn1Cc1ccccc1	nt	i	66	i	nt	i
O=C(O)Cn1c(O)c(C2=c3ccccc3=NC2=O)sc1=S	nt	nt	nt	nt	i	nt
CCOCCOC(=O)c1ccc(NC(=O)c2ccc(C(=O)C(=O)c3ccccc3)cc2)cc1	nt	nt	nt	nt	i	nt
COc1ccc(OC)c(/C=C(/C#N)C(=O)Nc2ccc(Cl)cc2)c1	nt	nt	nt	nt	i	nt
c1ccc(-c2nnc(-c3ccccn3)nc2NC2CCCCC2)cc1	nt	40	87	2.4	nt	100
O=C(CC1SC(=O)N(Cc2cccc3ccccc23)C1=O)Nc1nccs1 (stereo not given)	nt	i	33	i	nt	i
N#Cc1ccc(CSc2nnc(COc3ccccc3)n2-c2ccccc2)cc1	nt	i	i	i	nt	i
Cc1ccc(NS(=O)(=O)c2cc(C(=O)N3CCOCC3)ccc2C)cc1	i	48	i	i	i	i
Cc1ccc2c(c1)NC(C)(C)c1sn(Cc3ccc(Cl)cc3)c(=S)c1-2	nt	nt	nt	nt	i	nt
Cc1cc(N2CCN(c3ccccc3)CC2)nc(-n2nc(C)cc2C)n1	71	i	i	i	i	i
Cc1cc(C(=O)O)ccc1-n1c(C)ccc1C	i	i	i	nt	104	i
Cc1ccccc1CN(c1ccc(C(=O)Nc2cccnc2)cc1)S(C)(=O)=O	nt	i	i	2.2	nt	i
CCn1c(N)c(C(=O)NCC2CCCO2)sc1=S (stereo not given)	i	i	i	i	i	i
COc1ccccc1/C=C/C(=O)c1c(-c2ccccc2)c2cc(Br)ccc2[nH]c1=O	nt	nt	nt	nt	i	nt
COc1ccc(-c2csc(Nc3ncccc3C)n2)cc1OC	nt	i	i	i	nt	i
O=C1C=CC(=O)c2c1c(-c1ccccc1)nn2-c1ccccc1	nt	nt	nt	nt	70.7	nt
Cc1cc(-n2[nH]c(C)c(C)c2=O)nc(-c2ccccc2O)n1	i	nt	nt	2.5	i	nt
N#Cc1nc(COc2ccccc2)oc1NCCN1CCOCC1	i	i	i	i	i	i
COc1ccc(C)cc1-n1nnnc1SCc1nc2ccccc2s1	i	i	34.6	i	i	i
c1ccc(-c2cc(-c3ccccc3)n(-c3ncn[nH]3)n2)cc1	nt	nt	nt	nt	i	nt
NC(=O)c1cc(Br)cc2c3c([nH]c12)CCCC3	i	i	78	i	i	i
COc1ccccc1N(CC(=O)Nc1cccnc1)S(=O)(=O)c1ccccc1	nt	i	i	i	nt	i
Cc1ccc(C(=O)NN(c2ccccc2)c2ccccc2)cc1[N+](=O)[O-]	nt	nt	nt	nt	i	nt
SMILES	tolC growth inh	PostGolgi yeast	PostGolgi ctrl	PLAP act	HePTP inh	E coli WT exp
CN(CCC(=O)NC1CC(C)(C)N(C)C(C)(C)C1)C1CC(C)(C)N(C)C(C)(C)C1	nt	nt	nt	nt	i	nt
C=CCNC(=O)C(=O)NCc1ccc(Cl)cc1Cl	nt	nt	nt	nt	i	nt
CSCCC(NC(=O)/C(=C\c1ccccc1)NC(=O)c1ccco1)C(=O)O (stereo not given)	nt	nt	nt	nt	i	nt
CCCc1cc(C(=O)Cc2ccc(C(=O)OCC)o2)c(O)cc1O	65.5	i	31.4	i	i	i
O=C(CSc1nc2nc(-c3cccs3)cc(C(F)(F)F)c2c(=O)[nH]1)NCc1ccco1	91	i	i	i	i	i
Cc1ccc(C(=O)N2N=C(c3ccncc3)CC2(O)C(F)(F)F)cc1 (stereo not given)	nt	nt	nt	nt	i	nt
Clc1ccc(-c2nnc(NC3=NCCCCC3)o2)cc1	i	i	30	i	i	i
CC(C)(C)c1cc(C(=O)N/N=C/c2ccccc2Cl)n[nH]1	nt	nt	nt	nt	i	nt
Nc1ncc(-c2nnnn2-c2ccc(Cl)cc2)c(-c2ccc(Cl)cc2)n1	nt	i	36.4	i	nt	i
COc1ccc(C(=O)CSc2nnc(CNc3ccc(C)cc3C)n2Cc2ccco2)cc1	i	i	i	i	i	i
Cc1ccc(N(CC(=O)N=Nc2c(O)[nH]c3ccccc23)S(=O)(=O)c2ccccc2)cc1	nt	nt	nt	nt	i	nt
COc1ccccc1NC(=S)NC(NC(=O)c1cc(OC)c(OC)c(OC)c1)C(Cl)(Cl)Cl (stereo not given)	nt	nt	nt	nt	i	nt
COc1ccc(NC(=O)N2CCCC(c3nc(-c4ccc(C(C)C)cc4)no3)C2)cc1 (stereo not given)	62	i	i	i	i	i

Screens (PubChem BioAssay)
